# Laboratory results as given in ChEMBL document CHEMBL3785007 (Drug Metabol Drug Interact, 2011).
# Assays:
# [1] = Cmax in healthy Chinese subject (8 subjects) with heterozygous mutant of NAT2 genotype at 300 mg, po administered after overnight fast by HPLC method; assay type: ADME, organism-based; parameters: dose 300 mg, route oral; conditions: human, in vivo
# Homo sapiens [2] = assay: AUC in healthy Chinese subject (8 subjects) with heterozygous mutant of NAT2 genotype at 300 mg, po administered after overnight fast by HPLC method; assay type: ADME, organism-based; conditions: in vivo
# How it was run: (§1)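 Plasma separated within 1 h and stored at −70°C. Deproteinised with 10% perchloric acid, then reversed-phase C18 HPLC with UV detection at 266 nm. AUC by trapezoidal method extrapolated to infinity; mean±SD.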
# [3] = Clearance in healthy Chinese subject (8 subjects) with heterozygous mutant of NAT2 genotype at 300 mg, po administered after overnight fast by HPLC method; assay type: ADME, organism-based; conditions: human, in vivo
# Homo sapiens [4] = assay: Cmax in healthy Chinese subject (8 subjects) with heterozygous mutant of NAT2 genotype assessed as N-acetylisoniazid at 300 mg, po administered after overnight fast by HPLC method; assay type: ADME, organism-based; parameters: dose 300 mg, route oral; conditions: in vivo
# Homo sapiens [5] = assay: AUC in healthy Chinese subject (8 subjects) with heterozygous mutant of NAT2 genotype assessed as N-acetylisoniazid at 300 mg, po administered after overnight fast by HPLC method; assay type: ADME, organism-based; conditions: in vivo; how it was run: as §1
# Homo sapiens [6] = assay: Clearance in healthy Chinese subject (8 subjects) with heterozygous mutant of NAT2 genotype assessed as N-acetylisoniazid at 300 mg, po administered after overnight fast by HPLC method; assay type: ADME, organism-based; conditions: in vivo
# [7] = Cmax in healthy Chinese subject (8 subjects) with homozygous wild type NAT2 genotype at 300 mg, po administered after overnight fast by HPLC method; assay type: ADME, organism-based; parameters: dose 300 mg, route oral; conditions: human, in vivo
# Homo sapiens [8] = assay: AUC in healthy Chinese subject (8 subjects) with homozygous wild type NAT2 genotype at 300 mg, po administered after overnight fast by HPLC method; assay type: ADME, organism-based; conditions: in vivo; how it was run: as §1
# [9] = Clearance in healthy Chinese subject (8 subjects) with homozygous wild type NAT2 genotype at 300 mg, po administered after overnight fast by HPLC method; assay type: ADME, organism-based; conditions: human, in vivo
# Homo sapiens [10] = assay: Cmax in healthy Chinese subject (8 subjects) with homozygous wild type NAT2 genotype assessed as N-acetylisoniazid at 300 mg, po administered after overnight fast by HPLC method; assay type: ADME, organism-based; parameters: dose 300 mg, route oral; conditions: in vivo
# Homo sapiens [11] = assay: AUC in healthy Chinese subject (8 subjects) with homozygous wild type NAT2 genotype assessed as N-acetylisoniazid at 300 mg, po administered after overnight fast by HPLC method; assay type: ADME, organism-based; conditions: in vivo; how it was run: as §1
# Homo sapiens [12] = assay: Clearance in healthy Chinese subject (8 subjects) with homozygous wild type NAT2 genotype assessed as N-acetylisoniazid at 300 mg, po administered after overnight fast by HPLC method; assay type: ADME, organism-based; conditions: in vivo
# [13] = Cmax in healthy Chinese subject (8 subjects) with homozygous mutant of NAT2 genotype at 300 mg, po administered after overnight fast by HPLC method; assay type: ADME, organism-based; parameters: dose 300 mg, route oral; conditions: human, in vivo
# Homo sapiens [14] = assay: AUC in healthy Chinese subject (8 subjects) with homozygous mutant of NAT2 genotype at 300 mg, po administered after overnight fast by HPLC method; assay type: ADME, organism-based; conditions: in vivo; how it was run: as §1
# [15] = Clearance in healthy Chinese subject (8 subjects) with homozygous mutant of NAT2 genotype at 300 mg, po administered after overnight fast by HPLC method; assay type: ADME, organism-based; conditions: human, in vivo
# Homo sapiens [16] = assay: Cmax in healthy Chinese subject (8 subjects) with homozygous mutant of NAT2 genotype assessed as N-acetylisoniazid at 300 mg, po administered after overnight fast by HPLC method; assay type: ADME, organism-based; parameters: dose 300 mg, route oral; conditions: in vivo
# Homo sapiens [17] = assay: AUC in healthy Chinese subject (8 subjects) with homozygous mutant of NAT2 genotype assessed as N-acetylisoniazid at 300 mg, po administered after overnight fast by HPLC method; assay type: ADME, organism-based; conditions: in vivo; how it was run: as §1
# Homo sapiens [18] = assay: Clearance in healthy Chinese subject (8 subjects) with homozygous mutant of NAT2 genotype assessed as N-acetylisoniazid at 300 mg, po administered after overnight fast by HPLC method; assay type: ADME, organism-based; conditions: in vivo
# [19] = test system: Mycobacterium tuberculosis; assay: Antitubercular activity against Mycobacterium tuberculosis in tuberculosis patient assessed as compound AUC (0 to infinity) required to cause 90% maximum early bactericidal activity at 0.2 to 12 mg/kg; assay type: functional, organism-based
# [20] = test system: Mycobacterium tuberculosis; assay: Antitubercular activity against Mycobacterium tuberculosis in tuberculosis patient assessed as compound level in serum required to cause 90% maximum early bactericidal activity at 0.2 to 12 mg/kg after 2 hrs; assay type: functional
smiles,measurement,setting,value
NNC(=O)c1ccncc1 [ISONIAZID],Cmax,[1],5720 ng/mL
same,AUC,Homo sapiens [2],16300 ng·h/mL
same,CL/F,[3],320 mL/min
same,Cmax,Homo sapiens [4],3990 ng/mL
same,AUC,Homo sapiens [5],38000 ng·h/mL
same,CL,Homo sapiens [6],8.03 L/h
same,Cmax,[7],4930 ng/mL
same,AUC,Homo sapiens [8],10400 ng·h/mL
same,CL/F,[9],501 mL/min
same,Cmax,Homo sapiens [10],5590 ng/mL
same,AUC,Homo sapiens [11],42200 ng·h/mL
same,CL,Homo sapiens [12],7.4 L/h
same,Cmax,[13],8280 ng/mL
same,AUC,Homo sapiens [14],42200 ng·h/mL
same,CL/F,[15],130 mL/min
same,Cmax,Homo sapiens [16],1380 ng/mL
same,AUC,Homo sapiens [17],19800 ng·h/mL
same,CL,Homo sapiens [18],16.07 L/h
same,AUC,[19],10500 ng·h/mL
same,Activity,[20],2.19 µg/mL
